# Compound activity (PubChem)
# Most compounds without a hit are left out; they make up all but 2.4% or so of the library.
# NPY-Y2 PAM-ag: potentiates or activates human NPY-Y2 receptor; P49146; cells expressing NPY-Y2, potentiator/agonist read-out; activation, % at 3.6 µM; hit rate 0.45% among 220,000; in the data active = activation above about 27%;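 also: cells stimulated with NPY near EC25 plus isoproterenol at EC100; 0% = vehicle plus submaximal agonist and 100% = vehicle plus saturating agonist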
# Target sequence (P49146 whole entry, looked up): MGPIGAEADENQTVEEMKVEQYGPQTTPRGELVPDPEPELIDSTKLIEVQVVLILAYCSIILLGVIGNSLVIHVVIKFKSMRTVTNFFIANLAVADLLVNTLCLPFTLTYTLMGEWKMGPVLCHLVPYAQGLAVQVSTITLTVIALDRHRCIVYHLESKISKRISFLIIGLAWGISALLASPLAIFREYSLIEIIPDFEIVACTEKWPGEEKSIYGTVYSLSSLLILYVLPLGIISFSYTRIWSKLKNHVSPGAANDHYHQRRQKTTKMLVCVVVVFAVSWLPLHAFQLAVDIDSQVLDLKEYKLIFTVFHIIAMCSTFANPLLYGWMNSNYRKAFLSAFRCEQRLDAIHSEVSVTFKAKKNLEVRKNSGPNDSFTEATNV
# NPY Y1 blocker: blocks the human neuropeptide Y Y1 receptor; inhibition, % at 3.6 µM; P25929; hit rate 1% among 200,000; HEK293-CNG Y1 cells, membrane potential fluorescence; NPY at EC95, then isoproterenol;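 active = inhibition above the campaign mean inhibition of all tested compounds plus 3 SD, cut at about 20% in these data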;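 also: 0% = DMSO wells given NPY plus isoproterenol and 100% = isoproterenol alone without NPY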
#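 Material: HEK293 cells with Y1 receptor plus CNG channel; times: compound incubation 1 h at room temperature, readout 45 min post-stimulation; signal: fluorescence, membrane potential probe; read-out basis: fluorescence ratio normalized to % inhibition between controls; benchmarks: full-block control isoproterenol-only wells, zero-block control NPY plus isoproterenol wells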
# NPY Y2 blocker: blocks the human neuropeptide Y Y2 receptor | NPY-Y2 expressing cells, antagonist mode | inhibition, % at 2.7 µM | hit rate 0.99% among 140,000 | AID 793;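 also: 0% = vehicle with agonist challenge and 100% = reference antagonist with challenge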
# NPY1 pot ag: potentiators or agonists of human neuropeptide Y receptor Y1; NPY-Y1 expressing cells, potentiator/agonist activation; activation, % at 3.6 µM; hit rate 0.37% among 220,000; in the data active = activation above about 33%, passing the limit was not always enough;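 also: cells stimulated with NPY at EC10 then isoproterenol at EC100; 0% = low agonist plus stimulus and 100% = saturating agonist plus stimulus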
# S1P4 antag: antagonists of human S1P4 receptor; O95977; S1P4-expressing cells, antagonist mode, reporter read-out; inhibition, % at 4.98 µM; hit rate 0.26% among 220,000; AID 1510; in the data active = inhibition above about 29%;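 also: 0% = wells stimulated with agonist and 100% = vehicle wells without agonist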
# S1P4 ag: activates the human S1P4 receptor; O95977; S1P4-expressing cell line, agonist reporter assay; activation, % at 4.98 µM; hit rate 0.35% among 220,000; AID 1509; in the data active = activation above about 11%;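 also: 0% = DMSO vehicle and 100% = reference agonist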
# NPY1 antag conf: confirmation of human neuropeptide Y receptor Y1 antagonists; shares compounds with NPY Y1 blocker; HEK293-CNG NPY-Y1, membrane potential fluorescence, cAMP; NPY challenge against isoproterenol-raised cAMP; inhibition, % at 3.6 µM; hit rate 21% among 1,200; in the data active = inhibition above about 20%;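 also: 0% = vehicle with agonist plus stimulus and 100% = stimulus alone without agonist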
# NPY2 antag ctr: counter-screen for NPY-Y1 antagonists: human NPY-Y2 antagonism; shares compounds with NPY Y1 blocker; HEK293 NPY-Y2 CNG membrane potential fluorescence; cells given NPY, then isoproterenol; inhibition, % at 3.6 µM; hit rate 28% among 1,200;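 also: 0% = DMSO with agonist challenge and 100% = reference antagonist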
# The depositor's hits bear a star; . = no result shown. Rule as the data show it, unless noted: active = inhibition above about 17%; inactive = the rest.
SMILES,NPY-Y2 PAM-ag,NPY Y1 blocker,NPY Y2 blocker,NPY1 pot ag,S1P4 antag,S1P4 ag,NPY1 antag conf,NPY2 antag ctr
COc1ccc(-n2cc(CNCCCn3ccnc3)c(-c3cccc(F)c3)n2)cc1,-16.1,22.2*,.,-18.8,-17.8,-0.5,10.9,16.1
Cc1cc(NC(=O)CSc2nc(=O)cc(N)n2-c2ccc(Cl)cc2)no1,-6.4,-4.7,.,12.6,-13.2,1.4,.,.
CC(=O)NS(=O)(=O)c1ccc(NS(=O)(=O)c2ccccc2[N+](=O)[O-])cc1,4.8,.,.,-2.3,5.0,-1.5,.,.
O=C(Nc1ccccc1)C1Cc2ccccc2CN1C(=O)c1ccco1 (configuration not stated),-11.0,-5.0,2.7,-0.8,-13.3,2.5,.,.
Cc1cc(NC(=O)c2c(F)cccc2Cl)n(-c2nc3ccccc3[nH]2)n1,5.5,-2.0,2.4,-13.5,1.1,0.5,.,.
COc1ccc(N/N=C(\C=N\O)C(=O)c2ccc(OC)cc2)cc1,-9.3,32.1*,-1.2,-29.9,6.5,-0.1,4.2,16.5
COc1ccc(/C=C/C(=O)c2cc(F)ccc2OC(=O)c2ccccc2)cc1OC,-13.1,11.6,8.9,12.8,11.9,0.6,.,.
COc1ccc(CCNC(=O)c2nc(-c3cccs3)no2)cc1OC,-15.4,14.3,.,-3.7,-6.7,0.5,.,.
COc1cccc(CN(CC2CCCO2)C(=O)c2cc3ccccc3oc2=O)c1 (configuration not stated),4.1,2.3,.,8.6,-5.8,2.8,.,.
Cn1c(NC(=O)Cc2ccc(F)cc2)cc(=O)n(C)c1=O,-3.6,8.3,-1.5,-10.8,-6.8,-0.2,.,.
CCOc1ccc(CC(=O)NNC(=O)/C=C/C(=O)O)cc1,-14.2,.,.,6.8,3.8,0.7,.,.
COc1nc(OC)nc(Oc2ccc(Cl)cc2[N+](=O)[O-])n1,10.5,-0.3,-1.0,9.1,2.8,2.6,.,.
O=C1NC(=O)C(CC(=O)N(Cc2cccs2)C2(C(=O)NC3CCCC3)CCCCC2)N1 (configuration not stated),-15.6,11.4,3.0,-35.0,16.0,0.8,.,.
COc1ccc(NC(=O)C(Cl)=C(Cl)Cl)cn1,8.8,-4.2,.,6.8,-2.7,0.1,.,.
COc1ccccc1CCNC(=O)c1nc(-c2cccs2)no1,-17.7,23.8*,.,-11.2,11.8,-1.4,8.2,4.9
COC(=O)COc1nsnc1N1CCOCC1,-8.7,-2.1,1.1,0.8,-2.7,-0.1,.,.
CCOc1ccc(NC(=O)C(c2ccccn2)N(C(=O)CCl)c2ccc(F)cc2)cc1 (configuration not stated),7.4,4.9,0.5,14.8,4.3,-0.6,.,.
O=C(COc1ccccc1Cl)c1ccc2c(c1)CCCC2,-19.7,20.7*,5.5,-52.0,14.7,-1.9,10.6,8.6
CCN(CC)c1ccc(NC(=O)COC(=O)c2cccs2)cc1,0.4,20.7*,4.9,3.4,2.1,1.6,-0.8,1.6
COC(=O)c1scc(C)c1N1C(=O)c2ccccc2C1=O,5.8,.,.,11.3,2.7,0.6,.,.
COc1ccc(C2c3[nH]c4ccccc4c3CCN2Cc2cccn2-c2ncccn2)cc1C (configuration not stated),-4.5,67.3*,.,-11.8,-2.5,-0.4,41.3*,32.5*
c1ccc(-c2c[n+]3c(n2-c2ccccc2)CCC3)cc1,3.9,.,.,8.6,-3.5,0.4,.,.
CCn1c2ccccc2c2cc(NC(=O)c3cc(OC)c(OC)c(OC)c3)ccc21,-18.7,34.6*,0.7,-23.1,13.2,-2.9,2.5,16.4
Cc1ccc(C(C(=O)NC(C)(C)C)N(Cc2ccco2)C(=O)CCC(=O)Nc2nccs2)cc1 (configuration not stated),-1.6,-2.3,3.4,-2.9,-8.6,-1.0,.,.
N#Cc1cc(O)c(-n2nnc3ccccc32)cc1C#N,-8.5,1.9,.,1.2,-10.4,3.0,.,.
SMILES,NPY-Y2 PAM-ag,NPY Y1 blocker,NPY Y2 blocker,NPY1 pot ag,S1P4 antag,S1P4 ag,NPY1 antag conf,NPY2 antag ctr
COc1ccc(-n2c(-c3ccc(Cl)cc3)c[n+]3c2CCc2ccccc2-3)cc1,-5.6,23.1*,.,-8.4,-0.7,-1.4,24.3*,11.4
CC(=O)c1cccc(NC(=O)/C(=C\c2ccco2)NC(=O)c2cccs2)c1,-9.4,4.5,0.5,0.2,-8.6,0.0,.,.
CCO[C@@H]1OC(C(=O)N2CCN(Cc3ccccc3)CC2)=C[C@H](c2csc3ccccc23)[C@H]1CCCO,-3.1,-7.8,.,1.8,10.6,0.3,.,.
COc1ccc(/C=N/Nc2cn[nH]c(=O)c2Cl)cc1,-6.2,-3.2,.,6.0,-16.2,-1.3,.,.
CCOc1ccc(Br)cc1CN(CC)CC,-22.7,.,.,-19.5,13.9,-1.2,.,.
CCc1nc(N[C@@H](CC(C)C)C(=O)O)c2oc3ccccc3c2n1,-19.9,25.8*,13.6,-19.7,-28.3,0.2,13.7,22.8*
CC(C)c1ccc(C2C3=C(COC3=O)Nc3cc4c(cc32)OCO4)cc1 (configuration not stated),9.6,6.8,.,18.4,4.5,-0.1,.,.
CCC(C(=O)Nc1ccsc1C(=O)OC)c1ccccc1 (configuration not stated),-7.8,3.1,.,-10.4,-45.1,-1.2,.,.
COc1cc(CNc2ccccc2Oc2cc(=O)n(C)c(=O)n2C)cc(OC)c1OC,-36.1,36.3*,13.2,-11.5,-3.0,1.6,16.8,7.7
COc1ccc(N2CCN(C(c3cccc(OC)c3OC)c3nnnn3C3CCCC3)CC2)cc1 (configuration not stated),-13.5,23.5*,9.1,-43.5,7.5,-1.8,21.7*,8.7
COc1ccc(-c2cc(-c3n[nH]c(=S)n3-c3ccccc3OC)[nH]n2)cc1,-15.3,32.1*,16.4,-66.1,-14.3,0.5,37.2*,65.6*
CSc1nc2n(n1)C(C)C1=C(CCCC1=O)N2 (configuration not stated),15.4,3.0,.,13.6,6.9,3.0,.,.
COc1ccc(CCNS(=O)(=O)c2ccc(OC)cc2)cc1,-28.6,22.9*,7.8,-8.4,-10.9,-0.4,10.3,7.2
Cc1ccc(-n2cc(CN3CCN(Cc4nccn4C)CC3)c(-c3ccc(F)cc3)n2)cc1,-25.8,31.0*,.,-29.1,0.1,0.5,16.1,18.7*
COc1ccc(CC(=O)Nc2c3c(nn2-c2cccc(Cl)c2)CS(=O)(=O)C3)cc1,6.1,14.1,7.9,6.0,-11.9,-1.6,.,.
C=C(C)CNC(=S)NN=C1c2ccccc2-c2ccccc21,-37.1,32.8*,.,-53.8,-8.9,-0.1,35.9*,69.3*
CCOC(=O)c1nc(NNC(C)=O)sc1C,-4.4,-0.4,.,0.4,-2.3,-1.2,.,.
COc1ccccc1OCCOCCOc1c(C)cc(C)cc1Br,-9.4,24.3*,10.5,-33.5,-8.7,1.4,12.0,9.7
